Target: ATP-dependent Clp protease proteolytic subunit (Escherichia coli (strain K12)) (UniProt P0A6G7)
Assay: Inhibition of Escherichia coli C-terminal His6-tagged ClpP expressed Escherichia coli SG1146a at 200 uM using Suc-LY-AMC as substrate preincubated for 10 mins followed by substrate addition and measured over 1 hr by fluorescence assay relative to control
Procedure, shortened: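 E. coli ClpP (625 nM) in 100 mM NaCl, 100 mM Hepes pH 7.5, 0.05% Brij 35, preincubated with compound (200 µM final, triplicates) 10 min at 30 °C. Suc-LY-AMC added (75 µM), fluorescence (ex 350/em 435 nm) followed over 1 h at 30 °C. Inhibition relative to 2% DMSO vehicle; Z-LY-CMK (200 µM) positive control; plates valid at Z' > 0.6.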

ATP-dependent Clp protease proteolytic subunit (Escherichia coli (strain K12)), sequence (P0A6G7 whole entry): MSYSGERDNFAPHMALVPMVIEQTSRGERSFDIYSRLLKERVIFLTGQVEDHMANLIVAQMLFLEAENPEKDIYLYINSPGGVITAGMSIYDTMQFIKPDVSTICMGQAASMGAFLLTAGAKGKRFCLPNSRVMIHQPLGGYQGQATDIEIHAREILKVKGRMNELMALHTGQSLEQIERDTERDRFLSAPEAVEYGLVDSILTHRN

SMILES	inhibition
CC(=O)Nc1ccc(OP(=O)(Oc2ccc(NC(C)=O)cc2)C(NC(=O)OCc2ccccc2)c2cccc(N)c2)cc1 (stereo unspecified)	21%
N=C(N)N1CCC(C(NS(=O)(=O)CCOc2ccccc2)P(=O)(Oc2ccccc2)Oc2ccccc2)CC1 (stereo unspecified)	27%
N=C(N)c1ccc(C(NC(=O)OCc2ccccc2)P(=O)(Oc2ccccc2)Oc2ccccc2)cc1 (stereo unspecified)	30%
CN(C)c1ccc(C(NC(=O)OCc2ccccc2)P(=O)(Oc2ccccc2)Oc2ccccc2)cc1NS(C)(=O)=O (stereo unspecified)	46%
O=C(NC(c1cc([N+](=O)[O-])ccc1Cl)P(=O)(Oc1ccccc1)Oc1ccccc1)OCc1ccccc1 (stereo unspecified)	6%
COC(=O)NC(c1cccc(N)c1)P(=O)(Oc1ccccc1)Oc1ccccc1 (stereo unspecified)	7%
N#C[C@H](Cc1ccccc1)NC(=O)OCc1ccccc1	< 1%
O=C(NC(CC1CCNCC1)P(=O)(Oc1ccccc1)Oc1ccccc1)OCc1ccccc1 (stereo unspecified)	16%
COc1ccc(CC(NC(=O)OCc2ccccc2)P(=O)(Oc2ccccc2)Oc2ccccc2)cc1 (stereo unspecified)	6%
O=C(NC(c1ccc2ccccc2c1)P(=O)(Oc1ccccc1)Oc1ccccc1)OCc1ccccc1 (stereo unspecified)	51%
O=C(NC(c1cccnc1)P(=O)(Oc1ccccc1)Oc1ccccc1)OCc1ccccc1 (stereo unspecified)	27%
O=C(NC(c1ccc2occc2c1)P(=O)(Oc1ccccc1)Oc1ccccc1)OCc1ccccc1 (stereo unspecified)	6%
Cc1ccc(CC(NC(=O)OCc2ccccc2)P(=O)(Oc2ccccc2)Oc2ccccc2)cc1 (stereo unspecified)	7%
N#Cc1cccc(C(NC(=O)OCc2ccccc2)P(=O)(Oc2ccccc2)Oc2ccccc2)c1 (stereo unspecified)	15%
O=C(NC(c1cccc([N+](=O)[O-])c1)P(=O)(Oc1ccccc1)Oc1ccccc1)OCc1ccccc1 (stereo unspecified)	6%
NCCOC(=O)NC(c1ccc(NC(=O)C(F)(F)F)cc1)P(=O)(Oc1ccccc1)Oc1ccccc1 (stereo unspecified)	73%
O=C(NC(Cc1ccccc1)P(=O)(Oc1ccccc1)Oc1ccccc1)OCc1ccccc1 (stereo unspecified)	7%
N=C(N)N1CCC(C(NC(=O)C#Cc2ccc3c(c2)OCO3)P(=O)(Oc2ccccc2)Oc2ccccc2)CC1 (stereo unspecified)	24%
N=C(NO)c1cccc(C(Nc2ncccn2)P(=O)(Oc2ccccc2)Oc2ccccc2)c1 (stereo unspecified)	23%
O=C(NC(Cc1ccc2ccccc2c1)P(=O)(Oc1ccccc1)Oc1ccccc1)OCc1ccccc1 (stereo unspecified)	< 1%
O=C(NC(c1ccc(NC(=O)C(F)(F)F)cc1)P(=O)(Oc1ccccc1)Oc1ccccc1)OCc1ccccc1 (stereo unspecified)	15%

SMILES	inhibition
N=C(N)Nc1ccc(C(NC(=O)OCc2c(F)c(F)c(F)c(F)c2F)P(=O)(Oc2ccccc2)Oc2ccccc2)cc1 (stereo unspecified)	48%
N#C[C@@H](NC(=O)OCc1ccccc1)c1cccc(N)c1	8%
CC(C)C[C@H](NC(=O)OCc1ccccc1)C(=O)NC(Cc1ccc(O)cc1)P(=O)(Oc1ccccc1)Oc1ccccc1 (stereo partly specified)	< 1%
N=C(N)Nc1ccc(C(NS(=O)(=O)c2ccccc2)P(=O)(Oc2ccccc2)Oc2ccccc2)cc1 (stereo unspecified)	29%
N=C(N)N1CCC(C(NC(=O)/C=C\c2ccccc2)P(=O)(Oc2ccccc2)Oc2ccccc2)CC1 (stereo unspecified)	11%
N=C(N)N1CC(C(Nc2ncccn2)P(=O)(Oc2ccccc2)Oc2ccccc2)C1 (stereo unspecified)	12%
O=C(NC(Cc1cccc(O)c1)P(=O)(Oc1ccccc1)Oc1ccccc1)OCc1ccccc1 (stereo unspecified)	3%
N=C(N)N1CCC(C(NC(=O)/C=C/c2ccccc2)P(=O)(Oc2ccccc2)Oc2ccccc2)CC1 (stereo unspecified)	18%
COC(=O)NC(c1cccc(C(=N)N)c1)P(=O)(Oc1ccccc1)Oc1ccccc1 (stereo unspecified)	30%
O=C(NC(c1cccc2ccccc12)P(=O)(Oc1ccccc1)Oc1ccccc1)OCc1ccccc1 (stereo unspecified)	6%
CC(C)C[C@H](NC(=O)OCc1ccccc1)C(=O)N[C@H](C#N)Cc1ccc(O)cc1	13%
CN(C)C(=O)Nc1ccc(C(NC(=O)OCc2ccccc2)P(=O)(Oc2ccccc2)Oc2ccccc2)cc1 (stereo unspecified)	22%
O=C(NC(Cc1ccc(O)cc1)P(=O)(O)Oc1ccccc1)OCc1ccccc1 (stereo unspecified)	11%
COC(=O)NC(Cc1cccc(C(F)(F)F)c1)P(=O)(Oc1ccccc1)Oc1ccccc1 (stereo unspecified)	4%
O=C(NC(c1ccc2cc(O)ccc2c1)P(=O)(Oc1ccccc1)Oc1ccccc1)OCc1ccccc1 (stereo unspecified)	< 1%
NCC1CCC(C(NC(=O)OCc2ccccc2)P(=O)(Oc2ccccc2)Oc2ccccc2)CC1 (stereo unspecified)	15%
COP(=O)(Oc1ccccc1)C(Cc1ccc(O)cc1)NC(=O)OCc1ccccc1 (stereo unspecified)	14%
C#CCOCCOCCOC(=O)NC(c1ccc(N2CCNCC2)cc1)P(=O)(Oc1ccccc1)Oc1ccccc1 (stereo unspecified)	25%
N=C(N)N1CCC(C(NC(=O)/C=C/c2ccc3c(c2)OCO3)P(=O)(Oc2ccccc2)Oc2ccccc2)CC1 (stereo unspecified)	4%
O=C(NC(Cc1ccc(O)cc1)P(=O)(Oc1ccccc1)Oc1ccccc1)OCc1ccccc1 (stereo unspecified)	< 1%
COC(=O)NC(c1cccc(N)c1)P(=O)(Oc1ccc(NC(C)=O)cc1)Oc1ccc(NC(C)=O)cc1 (stereo unspecified)	12%

SMILES	inhibition
O=C(NC(c1ccc([N+](=O)[O-])cc1)P(=O)(Oc1ccccc1)Oc1ccccc1)OCc1ccccc1 (stereo unspecified)	71%
CC(NC(=O)OCc1ccccc1)P(=O)(Oc1ccccc1)Oc1ccccc1 (stereo unspecified)	3%
N=C(N)NCCCC(NC(=O)OCc1ccccc1)P(=O)(Oc1ccccc1)Oc1ccccc1 (stereo unspecified)	15%
COC(=O)NC(Cc1ccc(NC(=N)N)cc1)P(=O)(Oc1ccccc1)Oc1ccccc1 (stereo unspecified)	27%
N=C(N)Nc1ccc(C(NC(=O)OCc2ccccc2)P(=O)(Oc2ccccc2)Oc2ccccc2)cc1 (stereo unspecified)	29%
COc1ccc(CC(=O)NC(C2CCN(C(=N)N)CC2)P(=O)(Oc2ccccc2)Oc2ccccc2)cc1 (stereo unspecified)	13%
COC(=O)NC(c1ccc(NC(=O)C(F)(F)F)cc1)P(=O)(Oc1ccccc1)Oc1ccccc1 (stereo unspecified)	64%
O=C(NC(Cc1ccc(F)cc1)P(=O)(Oc1ccccc1)Oc1ccccc1)OCc1ccccc1 (stereo unspecified)	13%
CC(=O)Nc1ccc(OP(=O)(Oc2ccc(NC(C)=O)cc2)C(Cc2ccccc2)NC(=O)OCc2ccccc2)cc1 (stereo unspecified)	9%
N=C(N)Nc1ccc(C(NS(=O)(=O)c2ccc(C(F)(F)F)cc2)P(=O)(Oc2ccccc2)Oc2ccccc2)cc1 (stereo unspecified)	27%
Nc1cccc(C(NC(=O)OCc2ccc3c(c2)OCO3)P(=O)(Oc2ccccc2)Oc2ccccc2)c1 (stereo unspecified)	20%
C#CCCCOC(=O)NC(Cc1ccc(NC(=N)N)cc1)P(=O)(Oc1ccccc1)Oc1ccccc1 (stereo unspecified)	23%
N#C[C@H](Cc1ccc(O)cc1)NC(=O)OCc1ccccc1	< 1%
N=C(N)N1CCC(C(NC(=O)c2ccco2)P(=O)(Oc2ccccc2)Oc2ccccc2)CC1 (stereo unspecified)	24%
N=C(N)Nc1ccc(CC(NC(=O)OCCC(F)(F)C(F)(F)C(F)(F)C(F)(F)C(F)(C(F)(F)F)C(F)(F)F)P(=O)(Oc2ccccc2)Oc2ccccc2)cc1 (stereo unspecified)	55%
CN(C)c1ccc(C(NC(=O)OCc2ccccc2)P(=O)(Oc2ccccc2)Oc2ccccc2)c2ccccc12 (stereo unspecified)	< 1%
CN(C)C(=O)Nc1ccc(CC(NC(=O)OCc2ccccc2)P(=O)(Oc2ccccc2)Oc2ccccc2)cc1 (stereo unspecified)	9%
CC(C)CC(NC(=O)OCc1ccccc1)P(=O)(Oc1ccccc1)Oc1ccccc1 (stereo unspecified)	4%
Nc1ccc(C(NC(=O)OCCOc2ccccc2)P(=O)(Oc2ccccc2)Oc2ccccc2)cc1 (stereo unspecified)	1%
Nc1ccc(C(NC(=O)OCCCC(F)(F)F)P(=O)(Oc2ccccc2)Oc2ccccc2)cc1 (stereo unspecified)	< 1%
O=C(NC(C1CCNCC1)P(=O)(Oc1ccccc1)Oc1ccccc1)OCc1ccccc1 (stereo unspecified)	30%

SMILES	inhibition
O=C(NC(CCc1ccccc1)P(=O)(Oc1ccccc1)Oc1ccccc1)OCc1ccccc1 (stereo unspecified)	< 1%
O=C(NC(c1ccc2c(c1)OCO2)P(=O)(Oc1ccccc1)Oc1ccccc1)OCc1ccccc1 (stereo unspecified)	6%
Nc1ccc2cc(C(NC(=O)OCc3ccccc3)P(=O)(Oc3ccccc3)Oc3ccccc3)ccc2c1 (stereo unspecified)	< 1%
CC(=O)Nc1ccc(OP(=O)(Oc2ccc(NC(C)=O)cc2)C(Cc2ccc(C(F)(F)F)cc2)NC(=O)OCc2ccccc2)cc1 (stereo unspecified)	1%
N=C(N)N1CCC(C(NC(=O)c2cccnc2)P(=O)(Oc2ccccc2)Oc2ccccc2)CC1 (stereo unspecified)	13%
N=C(N)Nc1ccc(CC(NC(=O)OCc2c(F)c(F)c(F)c(F)c2F)P(=O)(Oc2ccccc2)Oc2ccccc2)cc1 (stereo unspecified)	25%
N=C(N)Nc1cccc2c(C(NC(=O)OCc3ccccc3)P(=O)(Oc3ccccc3)Oc3ccccc3)cccc12 (stereo unspecified)	38%
Nc1ccc(C(NC(=O)OCc2c(F)c(F)c(F)c(F)c2F)P(=O)(Oc2ccccc2)Oc2ccccc2)cc1 (stereo unspecified)	28%
NCCOc1ccc(C(NC(=O)OCc2ccccc2)P(=O)(Oc2ccccc2)Oc2ccccc2)cc1 (stereo unspecified)	15%
CS(=O)(=O)Nc1ccc(CCC(NC(=O)OCc2ccccc2)P(=O)(Oc2ccccc2)Oc2ccccc2)cc1 (stereo unspecified)	10%
CC(=O)Nc1ccc(C(NC(=O)OCc2ccccc2)P(=O)(Oc2ccccc2)Oc2ccccc2)cc1 (stereo unspecified)	8%
N#Cc1cc(C(NC(=O)OCc2ccccc2)P(=O)(Oc2ccccc2)Oc2ccccc2)ccc1N1CCNCC1 (stereo unspecified)	10%
N=C(N)N1CCC(C(Nc2ncc(-c3ccccc3)cn2)P(=O)(Oc2ccccc2)Oc2ccccc2)CC1 (stereo unspecified)	12%
COC(=O)NC(c1cccc2c([N+](=O)[O-])cccc12)P(=O)(Oc1ccccc1)Oc1ccccc1 (stereo unspecified)	17%
[N-]=[N+]=NCCOCCOC(=O)NC(Cc1ccc(NC(=N)N)cc1)P(=O)(Oc1ccccc1)Oc1ccccc1 (stereo unspecified)	68%
O=C(NC(COCc1ccccc1)P(=O)(Oc1ccccc1)Oc1ccccc1)OCc1ccccc1 (stereo unspecified)	4%
CSCCC(NC(=O)[C@H](CCCCN)NC(=O)OCc1ccccc1)P(=O)(Oc1ccccc1)Oc1ccccc1 (stereo partly specified)	4%
COC(=O)NC(Cc1ccc(C(F)(F)F)cc1)P(=O)(Oc1ccc(NC(C)=O)cc1)Oc1ccc(NC(C)=O)cc1 (stereo unspecified)	20%
